Source: article PMC6203112 (International Journal of Chronic Obstructive Pulmonary …, 2018)
Marks after values point to notes of the source that are not given here.

What was measured:
[1] = Study 2 Part 2: repeat ascending dose; assay type: in vivo, human; conditions: MDDPI; for Racc / CL/F / AUC(0-t): geometric mean (% CV); for AUC(0-t) / Tmax: human, plasma, inhaled; for Tmax: median (range)
Procedure, shortened: (§1)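 Blood was collected in lithium heparin, chilled on ice, and centrifuged at 2,000 ×g for 15 min at ~4°C. Plasma was stabilised with 1 M citric acid (100 µL per 1 mL plasma) and stored at ≤−65°C. After solid-phase extraction, samples were assayed by validated LC-MS/MS with heated electrospray and a deuterated internal standard (LLOQ 10 pg/mL). PK parameters were derived non-compartmentally.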

[2] = Study 1 Part 2: repeat ascending dose; assay type: in vivo, human; conditions: SDDPI; for CL/F / Racc / AUC(0-t): geometric mean (% CV); for AUC(0-t) / Tmax: human, plasma, inhaled; for AUC(0-t): AUC0–24 h; for Tmax: median (range)
Procedure, shortened: as §1

[3] = Study 2 Part 1: adverse events after single doses via MDDPI; assay type: in vivo, human
Procedure, shortened: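 Study 2 Part 1 was a three-period single ascending dose design in healthy men and women, with four randomized treatment sequences. At each visit, test compound (2,400, 4,000, 4,800 µg) or placebo was inhaled via a reservoir multi-dose dry-powder inhaler, with the dose rising each visit. AEs and investigator-judged relation to study drug were recorded, reported as number (%) of the safety population.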

[4] = test system: human bronchial epithelial cells; conditions: alone and in combination with low-dose corticosteroids; cited from earlier work
[5] = human liver; cited from earlier work
[6] = in humans; cited from earlier work
[7] = Safety assessments in both studies; assay type: in vivo, human
Procedure, shortened: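 Healthy non- or ex-smoking volunteers aged 18–55 (Study 1 men only; Study 2 men and women), randomized, double-blind, placebo-controlled, single centre. AEs were recorded with the investigator-judged relation to study drug. Haematology and blood chemistry were taken at baseline and end of dosing. Blood pressure, ECG and 24 h Holter were taken at regular intervals, and FEV1 was checked for post-dose bronchospasm.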

[8] = Study 1 Part 2: adverse events after multiple OD doses via SDDPI; assay type: in vivo, human; conditions: 100 µg OD 7 days, N=8
Procedure, shortened: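 In Study 1 Part 2, healthy men were randomized to five parallel, dose-escalating cohorts. Each received test compound (100–1,600 µg) or matching placebo once daily for 7 days via a capsule-based single-dose dry-powder inhaler. AEs and investigator-assessed relation to study medication were recorded. Results are number (%) of subjects in the safety population (randomized, at least one dose).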

[9] = following both single and multiple doses

CS(=O)(=O)Nc1ccc(C(=O)O[C@@H](Cc2c(Cl)c[n+]([O-])cc2Cl)c2ccc(OC(F)F)c(OCC3CC3)c2)cc1OCC1CC1 [CHF6001]
Racc ([1]; 1,200 µg BID, Day 14, N=9): 6.66 (38.4) | CL/F ([1]; 1,200 µg BID, Day 14, n=8): 588 (50.7) ^a mL/min | CL/F ([1]; 2,000 µg BID, Day 14, N=9): 652 (39.0) mL/min | Racc ([1]; 2,000 µg BID, Day 14, N=9): 6.28 (19.5) | CL/F ([1]; 2,400 µg BID, Day 14, n=8): 646 (37.0) ^a mL/min | Racc ([1]; 2,400 µg BID, Day 14, n=8): 5.47 (36.6) ^a | AUC(0-t) ([1]; 1200 µg, AUC0–12 h, 1,200 µg BID, Day 14, N=9): 34 ng·h/mL | Tmax ([1]; 1200 µg, tmax, 1,200 µg BID, Day 14, N=9): 1.6 h | AUC(0-t) ([1]; 2000 µg, AUC0–12 h, 2,000 µg BID, Day 14, N=9): 51.1 ng·h/mL | Tmax ([1]; 2000 µg, tmax, 2,000 µg BID, Day 14, N=9): 1.5 h | AUC(0-t) ([1]; 2400 µg, AUC0–12 h, 2,400 µg BID, Day 14, n=8): 61.9 ng·h/mL | Tmax ([1]; 2400 µg, tmax, 2,400 µg BID, Day 14, n=8): 2.3 h | CL/F ([2]; 100 µg OD, Day 7, N=7): 723 (41.1) mL/min | Racc ([2]; 100 µg OD, Day 7, N=7): 2.89 (16.6) | CL/F ([2]; 300 µg OD, Day 7, N=8): 860 (44.7) mL/min | Racc ([2]; 300 µg OD, Day 7, N=8): 2.49 (31.8) | CL/F ([2]; 600 µg OD, Day 7, N=9): 956 (28.2) mL/min | Racc ([2]; 600 µg OD, Day 7, N=9): 2.47 (20.2) | CL/F ([2]; 1,200 µg OD, Day 7, N=9): 772 (26.6) mL/min | Racc ([2]; 1,200 µg OD, Day 7, N=9): 2.74 (28.2) | CL/F ([2]; 1,600 µg OD, Day 7, N=6): 910 (17.0) mL/min | Racc ([2]; 1,600 µg OD, Day 7, N=6): 2.75 (16.5) | AUC(0-t) ([2]; 100 ug, 100 µg OD, Day 1, N=7): 0.796 ng·h/mL | AUC(0-t) ([2]; 100 ug, 100 µg OD, Day 7, N=7): 2.3 ng·h/mL | Tmax ([2]; 100 ug, 100 µg OD, Day 1, N=7): 1.5 h | Tmax ([2]; 100 ug, 100 µg OD, Day 7, N=7): 1 h | AUC(0-t) ([2]; 300 ug, 300 µg OD, Day 1, N=8): 2.34 ng·h/mL | AUC(0-t) ([2]; 300 ug, 300 µg OD, Day 7, N=8): 5.82 ng·h/mL | Tmax ([2]; 300 ug, 300 µg OD, Day 1, N=8): 2 h | Tmax ([2]; 300 ug, 300 µg OD, Day 7, N=8): 1 h | AUC(0-t) ([2]; 600 ug, 600 µg OD, Day 1, N=9): 4.24 ng·h/mL | AUC(0-t) ([2]; 600 ug, 600 µg OD, Day 7, N=9): 10.5 ng·h/mL | Tmax ([2]; 600 ug, 600 µg OD, Day 1, N=9): 1.5 h | Tmax ([2]; 600 ug, 600 µg OD, Day 7, N=9): 2 h | AE considered related to study medication ([3]; single dose 2,400 µg, N=9): 1 (11.1) Number (%) of subjects | AE leading to death ([3]; single dose 2,400 µg, N=9): 0 Number (%) of subjects | AE leading to withdrawal ([3]; single dose 2,400 µg, N=9): 1 (11.1) Number (%) of subjects | At least one AE ([3]; single dose 2,400 µg, N=9): 3 (33.3) Number (%) of subjects | At least one SAE ([3]; single dose 2,400 µg, N=9): 0 Number (%) of subjects | Severe AE ([3]; single dose 2,400 µg, N=9): 1 (11.1) Number (%) of subjects | AE considered related to study medication ([3]; single dose 4,000 µg, N=8): 1 (12.5) Number (%) of subjects | AE leading to death ([3]; single dose 4,000 µg, N=8): 0 Number (%) of subjects | AE leading to withdrawal ([3]; single dose 4,000 µg, N=8): 0 Number (%) of subjects | At least one AE ([3]; single dose 4,000 µg, N=8): 1 (12.5) Number (%) of subjects | At least one SAE ([3]; single dose 4,000 µg, N=8): 0 Number (%) of subjects | Severe AE ([3]; single dose 4,000 µg, N=8): 0 Number (%) of subjects | AE considered related to study medication ([3]; single dose 4,800 µg, N=8): 0 Number (%) of subjects | AE leading to death ([3]; single dose 4,800 µg, N=8): 0 Number (%) of subjects | AE leading to withdrawal ([3]; single dose 4,800 µg, N=8): 0 Number (%) of subjects | At least one AE ([3]; single dose 4,800 µg, N=8): 1 (12.5) Number (%) of subjects | At least one SAE ([3]; single dose 4,800 µg, N=8): 0 Number (%) of subjects | Severe AE ([3]; single dose 4,800 µg, N=8): 0 Number (%) of subjects | cytokine levels after rhinovirus challenge [4]: reduced the levels of a range of cytokines in a concentration-dependent manner | metabolic stability [5]: metabolically stable | plasma protein bound [6]: > 99% | mean laboratory values ([7]; both studies): within normal ranges | post-dose decreases in FEV1 (bronchospasm) ([7]; both studies, single and multiple doses): no clinically significant post-dose decreases | mean ECG values [7, 9]: within the normal range | mean systolic and diastolic blood pressure [7, 9]: within the normal range | nausea events ([7]; following single doses in both studies): no nausea events | relationship between dose and occurrence of AEs or serious adverse events ([7]; single or multiple dosing): no relationship | AE considered related to study medication [8]: 0 Number (%) of subjects | AE leading to death [8]: 0 Number (%) of subjects
